From ChEMBL document CHEMBL1126705, “16 beta-([18F]fluoro)estrogens: systematic investigation of a new series of fluorine-18-labeled estrogens as potential imaging agents for estrogen-receptor-positive breast tumors” (J Med Chem, 1993)

Experiments:
Rattus norvegicus [1] = test: Tested in vivo for the biodistribution in rat fat at 1 hour after intravenous dose of 120 microCi of drug in 10%ethanol saline; type: ADME, organism-based, Adipose tissue
Procedure, shortened: (§1)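 Female Sprague-Dawley rats (25 days old, 40 g) under ether received 120 μCi of tracer iv (femoral vein; effective specific activity 1306 Ci/mmol) in 10% ethanol saline. They were decapitated at 1 h (n = 6) or 3 h (n = 5). Tissues were weighed and gamma-counted, reported as % injected dose/g, mean ± SD.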

Rattus norvegicus [2] = test: Tested in vivo for the biodistribution in rat uterus/blood at 1 hour after intravenous dose of 120 microCi of the drug and 15 ug of estradiol; type: ADME, organism-based
Procedure, shortened: (§2)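 Female Sprague-Dawley rats, 25 days old (~40–53 g), ether-anesthetized, given the 18F-labeled estrogen iv via femoral vein in 10% ethanol saline. […] Others were sacrificed by decapitation at 1 or 3 h. Blood and organs were excised, weighed and gamma counted as % injected dose/g, mean ± SD, typically n = 5 (4–6).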

Rattus norvegicus [3] = test: Tested in vivo for the biodistribution in rat uterus after 3 hours following an intravenous dose of 120 microCi of drug in 10%ethanol saline; type: ADME, organism-based
Procedure, shortened: (§3)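 Immature (25-day-old) female Sprague-Dawley rats, ether-anesthetized, given the fluorine-18-labeled estrogen by femoral vein injection in 10% ethanol saline. […] Other groups were killed by decapitation at 1 or 3 h. Blood and organs were weighed and gamma-counted. Data are % injected dose/g, mean ± SD, typically n = 5 per group.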

Rattus norvegicus [4] = test: Tested in vivo for the biodistribution in rat muscle at 1 hour after intravenous dose of 120 microCi of drug in 10%ethanol saline; type: ADME, organism-based, Muscle tissue; procedure, shortened: as §3
Rattus norvegicus [5] = test: Tested in vivo for the biodistribution in rat ovaries after 3 hours following an intravenous dose of 120 microCi of drug in 10%ethanol saline; type: ADME, organism-based, Female gonad; procedure, shortened: as §3
Rattus norvegicus [6] = test: Tested in vivo for the biodistribution in rat ovaries at 1 hour after intravenous dose of 120 microCi of the drug and 15 ug of estradiol; type: ADME, organism-based, Female gonad; procedure, shortened: as §3
Rattus norvegicus [7] = test: Tested in vivo for the biodistribution in rat uterus/blood after 3 hours following an intravenous dose of 120 microCi of drug in 10%ethanol saline; type: ADME, organism-based; procedure, shortened: as §2
Rattus norvegicus [8] = test: Tested in vivo for the biodistribution in rat kidney at 1 hour after intravenous dose of 120 microCi of drug in 10%ethanol saline; type: ADME, organism-based; procedure, shortened: as §1
Rattus norvegicus [9] = test: Tested in vivo for the biodistribution in blood of female rat at 1 hour after intravenous dose of 120 microCi of drug in 10%ethanol saline; type: ADME, organism-based; procedure, shortened: as §1
Rattus norvegicus [10] = test: Tested in vivo for the biodistribution in rat liver at 1 hour after intravenous dose of 120 microCi of the drug and 15 u g of estradiol; type: ADME, organism-based; procedure, shortened: as §3
Rattus norvegicus [11] = test: Tested in vivo for the biodistribution in blood of female rat after 3 hours following an intravenous dose of 120 microCi of drug in 10%ethanol saline; type: ADME, organism-based; procedure, shortened: as §1
Rattus norvegicus [12] = test: Tested in vivo for the biodistribution in rat uterus/muscle after 3 hours following an intravenous dose of 120 microCi of drug in 10%ethanol saline; type: ADME, organism-based, Muscle tissue; procedure, shortened: as §2
Rattus norvegicus [13] = test: Tested in vivo for the biodistribution in rat uterus at 1 hour after intravenous dose of 120 microCi of drug in 10%ethanol saline; type: ADME, organism-based; procedure, shortened: as §3
Rattus norvegicus [14] = test: Tested in vivo for the biodistribution in rat ovaries at 1 hour after intravenous dose of 120 microCi of drug in 10%ethanol saline; type: ADME, organism-based, Female gonad; procedure, shortened: as §3
Rattus norvegicus [15] = test: Tested in vivo for the biodistribution in rat uterus/muscle at 1 hour after intravenous dose of 120 microCi of drug in 10%ethanol saline; type: ADME, organism-based, Muscle tissue; procedure, shortened: as §2
[16] = target: T1, Estrogen receptor (Rattus norvegicus) (UniProt P06211+Q62986)
Rattus norvegicus [17] = test: Tested in vivo for the biodistribution in rat bone at 1 hour after intravenous dose of 120 microCi of drug in 10%ethanol saline; type: ADME, organism-based, Bone element; procedure, shortened: as §1
Rattus norvegicus [18] = test: Tested in vivo for the biodistribution in rat kidney after 3 hours following an intravenous dose of 120 microCi of drug in 10%ethanol saline; type: ADME, organism-based; procedure, shortened: as §1
Rattus norvegicus [19] = test: Tested in vivo for the biodistribution in rat muscle at 1 hour after intravenous dose of 120 microCi of the drug and 15 ug of estradiol; type: ADME, organism-based, Muscle tissue; procedure, shortened: as §3
Rattus norvegicus [20] = test: Tested in vivo for the biodistribution in rat bone at 1 hour after intravenous dose of 120 microCi of the drug and 15 ug of estradiol; type: ADME, organism-based, Bone element
Rattus norvegicus [21] = test: Tested in vivo for the biodistribution in rat kidney at 1 hour after intravenous dose of 120 microCi of the drug and 15 u g of estradiol; type: ADME, organism-based
Rattus norvegicus [22] = test: Tested in vivo for the biodistribution in rat liver after 3 hours following an intravenous dose of 120 microCi of drug in 10%ethanol saline; type: ADME, organism-based; procedure, shortened: as §3
Rattus norvegicus [23] = test: Tested in vivo for the biodistribution in rat fat at 1 hour after intravenous dose of 120 microCi of the drug and 15 micro g of estradiol; type: ADME, organism-based, Adipose tissue
Rattus norvegicus [24] = test: Tested in vivo for the biodistribution in rat muscle after 3 hours following an intravenous dose of 120 microCi of drug in 10%ethanol saline; type: ADME, organism-based, Muscle tissue; procedure, shortened: as §3
Rattus norvegicus [25] = test: Tested in vivo for the biodistribution in blood of female rat at 1 hour after intravenous dose of 120 microCi of the drug and 15 u g of estradiol; type: ADME, organism-based
[26] = target: T2, Alpha-fetoprotein (Rattus norvegicus) (UniProt P02773); test: Relative binding affinity for Alphafetoprotein
T2 sequence (whole entry): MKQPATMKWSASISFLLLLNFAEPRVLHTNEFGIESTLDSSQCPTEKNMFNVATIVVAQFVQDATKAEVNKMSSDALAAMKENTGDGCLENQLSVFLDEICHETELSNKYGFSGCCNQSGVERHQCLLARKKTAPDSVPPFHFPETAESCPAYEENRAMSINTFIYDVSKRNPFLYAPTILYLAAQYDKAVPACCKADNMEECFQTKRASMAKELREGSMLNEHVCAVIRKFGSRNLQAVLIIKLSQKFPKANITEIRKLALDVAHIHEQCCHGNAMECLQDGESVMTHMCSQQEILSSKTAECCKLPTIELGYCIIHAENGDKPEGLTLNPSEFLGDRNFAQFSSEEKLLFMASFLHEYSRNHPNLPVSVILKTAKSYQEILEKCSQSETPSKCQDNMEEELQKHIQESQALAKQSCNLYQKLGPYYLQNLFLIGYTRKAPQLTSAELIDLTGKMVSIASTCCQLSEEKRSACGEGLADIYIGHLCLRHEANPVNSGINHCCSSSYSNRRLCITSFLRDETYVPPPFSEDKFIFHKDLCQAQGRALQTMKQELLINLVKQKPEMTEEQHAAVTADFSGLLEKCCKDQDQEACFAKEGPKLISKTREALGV

Rattus norvegicus [27] = test: Tested in vivo for the biodistribution in rat fat after 3 hours following an intravenous dose of 120 microCi of drug in 10%ethanol saline; type: ADME, organism-based, Adipose tissue; procedure, shortened: as §1
Rattus norvegicus [28] = test: Tested in vivo for the biodistribution in rat liver at 1 hour after intravenous dose of 120 microCi of drug in 10%ethanol saline; type: ADME, organism-based; procedure, shortened: as §3
Rattus norvegicus [29] = test: Tested in vivo for the biodistribution in rat bone after 3 hours following an intravenous dose of 120 microCi of drug in 10%ethanol saline; type: ADME, organism-based, Bone element; procedure, shortened: as §1
[30] = target: T3, Sex hormone-binding globulin (Homo sapiens) (UniProt P04278); test: Relative binding affinity against sex steroid binding protein (SBP)
T3 sequence (whole entry): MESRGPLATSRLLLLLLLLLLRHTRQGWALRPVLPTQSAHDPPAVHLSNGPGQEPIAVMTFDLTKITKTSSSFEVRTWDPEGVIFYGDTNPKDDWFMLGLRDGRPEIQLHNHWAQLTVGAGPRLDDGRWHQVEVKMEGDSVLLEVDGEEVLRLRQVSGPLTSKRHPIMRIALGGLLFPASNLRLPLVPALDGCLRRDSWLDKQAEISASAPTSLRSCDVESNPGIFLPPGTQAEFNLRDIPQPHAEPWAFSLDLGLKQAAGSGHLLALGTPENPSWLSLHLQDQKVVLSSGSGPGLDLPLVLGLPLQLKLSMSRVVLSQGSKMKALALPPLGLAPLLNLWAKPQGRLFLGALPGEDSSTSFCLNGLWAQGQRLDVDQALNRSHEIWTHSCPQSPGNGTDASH

[31] = target: T1, Estrogen receptor (Rattus norvegicus); remark: listed apart in the source
Rattus norvegicus [32] = test: Tested in vivo for the biodistribution in rat uterus at 1 hour after intravenous dose of 120 microCi of the drug and 15 micro g of estradiol; type: ADME, organism-based; procedure, shortened: as §3
Rattus norvegicus [33] = test: Tested in vivo for the biodistribution in rat uterus/muscle at 1 hour after intravenous dose of 120 microCi of the drug and 15 micro g of estradiol; type: ADME, organism-based, Muscle tissue; procedure, shortened: as §2
[34] = Partition coefficient (logP); type: physicochemical; conditions: octanol/water
Procedure, shortened: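 Octanol/water log P estimated from log k'w measured by reversed-phase HPLC (Minick method) on a C8 silica column.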

Rattus norvegicus [35] = test: Tested in vivo for the biodistribution in rat uterus/blood at 1 hour after intravenous dose of 120 microCi of drug in 10%ethanol saline; type: ADME, organism-based; procedure, shortened: as §2

Q: For `C[C@]12CC[C@@H]3c4ccc(O)cc4CC[C@H]3[C@@H]1C[C@H](F)[C@@H]2O`, which Injected (Rattus norvegicus [1]) is on record?
A: Its Injected is 0.31%.

Q: What about the Injected (Rattus norvegicus [2]) of the same compound?
A: The Injected was 0.857%.

Q: What about the Injected (Rattus norvegicus [3]) of the same compound?
A: The Injected was 1.176%.

Q: What about the “Injected (dose/g)” value (Rattus norvegicus [4]) of the same compound?
A: Its value is 0.402%.

Q: What about the Injected (Rattus norvegicus [5]) of the same compound?
A: The Injected was 0.615%.

Q: What about the “Injected (dose/g)” value (Rattus norvegicus [6]) of the same compound?
A: Its value is 1.189%.

Q: And the Injected (Rattus norvegicus [7])?
A: The Injected was 2.273%.

Q: What about the Injected (Rattus norvegicus [8]) of the same compound?
A: The Injected was 2.051%.

Q: What about the Injected (Rattus norvegicus [9]) of the same compound?
A: Its Injected is 0.949%.

Q: What about the Injected (Rattus norvegicus [10]) of the same compound?
A: The Injected was 3.771%.

Q: And the Injected (Rattus norvegicus [11])?
A: Its Injected is 0.534%.

Q: And the Injected (Rattus norvegicus [12])?
A: The Injected was 9.05%.

Q: What about the Injected (Rattus norvegicus [13]) of the same compound?
A: Its Injected is 4.994%.

Q: What about the Injected (dose/g) (Rattus norvegicus [14]) of the same compound?
A: The Injected (dose/g) was 1.91%.

Q: And the Injected (Rattus norvegicus [15])?
A: Its Injected is 15.22%.

Q: What about the NSB [16] of the same compound?
A: Its NSB is 0.63.

Q: And the “Injected (dose/g)” value (Rattus norvegicus [17])?
A: Its value is 1.008%.

Q: And the Injected (Rattus norvegicus [18])?
A: The Injected was 0.821%.

Q: What about the Injected (Rattus norvegicus [19]) of the same compound?
A: The Injected was 0.466%.

Q: And the Injected (Rattus norvegicus [20])?
A: The Injected was 1.216%.

Q: What about the “Injected (dose/g)” value (Rattus norvegicus [21]) of the same compound?
A: The value was 3.388%.

Q: And the “Injected (dose/g)” value (Rattus norvegicus [22])?
A: Its value is 1.483%.

Q: What about the “Injected (dose/g)” value (Rattus norvegicus [23]) of the same compound?
A: The value was 0.391%.

Q: What about the “Injected (dose/g)” value (Rattus norvegicus [24]) of the same compound?
A: The value was 0.151%.

Q: What about the Injected (Rattus norvegicus [25]) of the same compound?
A: Its Injected is 1.486%.

Q: And the relative binding affinity (RBA) [26]?
A: The relative binding affinity (RBA) was 20.

Q: And the Injected (Rattus norvegicus [27])?
A: Its Injected is 0.131%.

Q: And the “Injected (dose/g)” value (Rattus norvegicus [28])?
A: Its value is 2.957%.

Q: What about the “Injected (dose/g)” value (Rattus norvegicus [29]) of the same compound?
A: The value was 1.201%.

Q: What about the relative binding affinity (RBA) [30] of the same compound?
A: The relative binding affinity (RBA) was 8.9.

Q: What about the BSI [31] of the same compound?
A: Its BSI is 19.

Q: What about the Injected (Rattus norvegicus [32]) of the same compound?
A: Its Injected is 1.257%.

Q: And the Injected (Rattus norvegicus [33])?
A: The Injected was 2.685%.

Q: And the logP [34]?
A: Its logP is 2.81.

Q: And the “Injected (dose/g)” value (Rattus norvegicus [35])?
A: The value was 5.631%.
